Data set [1] is described as follows: Cytotoxicity against CD1 mouse pancreatic acinar cells at 10 uM after 30 mins by propidium iodide staining based confocal microscopic analysis. Particulars: pancreatic acinar cell, 0.5 h. Summed up:
(§1)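 As a parallel cytotoxicity control, freshly isolated murine pancreatic acinar cells were exposed to compounds alone, without TLCS, at 0.1, 1.0 and 10 µM or at 1 and 10 µM. Necrotic cell death was scored.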

Data set [2] has as its system Pancreatic acinar cell. As to the kind of experiment: Inhibition of taurolithocholate acid 3-sulfate-induced necrosis in CD1 mouse pancreatic acinar cells at 10 uM after 30 mins by propidium iodide staining based confocal microscopic analysis. In kind it is functional. Summed up:
(§2)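 Freshly isolated murine pancreatic acinar cells were exposed to the pancreatitis toxin taurolithocholate acid 3-sulphate (500 µM) with inhibitor at 0.1, 1.0 and 10 µM or at 1 and 10 µM.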

The subject of data set [3] is Pancreatic acinar cell. As to the kind of experiment: Inhibition of taurolithocholate acid 3-sulfate-induced necrosis in CD1 mouse pancreatic acinar cells at 1 uM after 30 mins by propidium iodide staining based confocal microscopic analysis. The data set is classed as functional. Summed up:
as §2

Data set [4] in a line: Cytotoxicity against CD1 mouse pancreatic acinar cells at 0.1 to 10 uM after 30 mins by propidium iodide staining based confocal microscopic analysis. The following applies: pancreatic acinar cell, 0.5 h. Summed up: as §1
For data set [5], the system named is Pancreatic acinar cell. Briefly: Inhibition of taurolithocholate acid 3-sulfate-induced change in mitochondrial membrane potential in CD1 mouse pancreatic acinar cells at 0.1 to 10 uM after 30 mins by tetramethyl rhodamine methyl ester dye based fluorescence analysis. In kind it is functional, cell membranes.
In data set [6] the test system is Pancreatic acinar cell. Briefly: Inhibition of taurolithocholate acid 3-sulfate-induced necrosis in CD1 mouse pancreatic acinar cells at 1 to 10 uM after 30 mins by propidium iodide staining based confocal microscopic analysis. The data set is classed as functional. Summed up: as §2
Data set [7] has as its system Pancreatic acinar cell. Briefly: Inhibition of taurolithocholate acid 3-sulfate-induced necrosis in human pancreatic acinar cells at 10 uM after 30 mins by propidium iodide staining based confocal microscopic analysis. In kind it is functional.
Data set [8] in a line: Cytotoxicity against CD1 mouse pancreatic acinar cells at 1 to 10 uM after 30 mins by propidium iodide staining based confocal microscopic analysis. The following applies: pancreatic acinar cell, 0.5 h. Summed up: as §1

The structures appear in SMILES notation. Calls of active or inactive are those of the source. The rule behind the calls is not given here.

Data on three compounds can be found in ChEMBL document CHEMBL3797189, “Small Molecule Inhibitors of Cyclophilin D To Protect Mitochondrial Function as a Potential Treatment for Acute Pancreatitis” (J Med Chem, 2016).

For the compound `Nc1ccc(CNC(=O)NCC(=O)N2CCC[C@@H]2c2ccccc2Br)cc1`, the Activity entry in data set [1] is recorded as “Toxic”. Further, the inhibition result in the data set on Pancreatic acinar cell [2] was “Active”. Moreover, in the data set on Pancreatic acinar cell [3], the inhibition entry was “inactive”.

On to `CSCC[C@H](NC(=O)NCc1ccc(N)cc1)C(=O)N1CCC[C@H]1c1ccccc1SC`, for which the Activity entry in data set [4] is “Non-toxic”. Further, the inhibition entry with Pancreatic acinar cell [5], with Pancreatic acinar cell [6] and in the data set with Pancreatic acinar cell [7] was “Active” in each case.

For `CCOC(=O)[C@H](CCSC)NC(=O)NCc1ccc(N)cc1`, in data set [8], the Activity result is given as “Non-toxic”. In the data set with Pancreatic acinar cell [2], the inhibition entry is “Active”. In addition, in the data set with Pancreatic acinar cell [3], the inhibition result was “inactive”.
